Here are results for 2 compounds from paper PMC7302971 (Bioorganic chemistry, 2020).

In one data set the target is T1, GLUT1 (Homo sapiens, UniProt P11166).
T1 sequence (P11166 1-492): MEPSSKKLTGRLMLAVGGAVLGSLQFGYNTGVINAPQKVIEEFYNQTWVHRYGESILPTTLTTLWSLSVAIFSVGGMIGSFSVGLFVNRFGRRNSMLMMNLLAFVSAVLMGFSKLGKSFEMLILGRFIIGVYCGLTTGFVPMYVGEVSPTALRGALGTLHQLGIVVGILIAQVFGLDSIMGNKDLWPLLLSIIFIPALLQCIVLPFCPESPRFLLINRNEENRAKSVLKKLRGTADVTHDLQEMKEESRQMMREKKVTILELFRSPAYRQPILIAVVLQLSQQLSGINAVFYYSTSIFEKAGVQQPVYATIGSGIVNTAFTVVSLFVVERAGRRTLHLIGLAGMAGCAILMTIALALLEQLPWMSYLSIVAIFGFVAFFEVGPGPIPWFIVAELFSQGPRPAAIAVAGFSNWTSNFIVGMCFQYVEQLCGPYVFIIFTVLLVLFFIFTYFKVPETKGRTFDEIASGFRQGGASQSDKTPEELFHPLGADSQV
Nature of the data set: GLUT transport inhibition assay in hxt0 yeast cells. In kind it is cell-based. Summed up: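 hxt0 yeast (VW4000fgy1) expressing human GLUT1 was grown at 30 °C in SC-uracil, first on 2% maltose, then on 2% glucose. Cells were PBS-washed (pH 7.4) to OD600 ~10. Test compound was varied from 0.1 to 100 μM. Uptake of 5 mM 14C-glucose ran 10 min and was stopped with ice-cold quench buffer (pH 5.5). Cells were filtered and counted by scintillation.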

A short description of data set [1]: DNS assay on normal human fibroblast. Format: cell-based. The settings on record: HS27 normal fibroblasts. The gist of the method: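 HS27 fibroblasts were tested by DNS imaging after exposure to test compound. Hoechst 33342, which stains all nuclei, and PI, which enters only membrane-compromised cells, were added before imaging.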
The target of another data set is T2, GLUT4 (Homo sapiens, UniProt P14672).
T2 sequence (P14672 1-509): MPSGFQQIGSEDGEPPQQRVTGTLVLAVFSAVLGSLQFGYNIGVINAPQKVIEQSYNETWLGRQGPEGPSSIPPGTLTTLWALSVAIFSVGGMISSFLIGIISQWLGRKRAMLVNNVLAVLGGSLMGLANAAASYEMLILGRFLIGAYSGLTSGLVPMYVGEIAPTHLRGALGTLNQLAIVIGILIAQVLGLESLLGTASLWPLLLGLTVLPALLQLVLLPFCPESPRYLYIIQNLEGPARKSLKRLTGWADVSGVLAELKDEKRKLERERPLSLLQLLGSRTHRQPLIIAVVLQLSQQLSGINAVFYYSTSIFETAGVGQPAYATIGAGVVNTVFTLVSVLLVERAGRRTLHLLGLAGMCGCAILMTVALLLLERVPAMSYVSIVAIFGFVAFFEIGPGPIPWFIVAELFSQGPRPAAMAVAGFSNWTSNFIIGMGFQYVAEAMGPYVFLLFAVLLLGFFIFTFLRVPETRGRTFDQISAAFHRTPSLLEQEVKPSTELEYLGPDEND
Nature of the data set: GLUT transport inhibition assay in hxt0 yeast cells. In kind it is cell-based. The settings on record: 50 μM compound, 5 mM C14-glucose. The gist of the method:
(§1)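 Human GLUT4 was expressed in VW4000fgy1erg4 yeast (1% maltose, then 0.2% glucose, SC-uracil). GLUT5 was expressed in VW4000 (YEP with 2% maltose and G418, then 2% fructose). PBS-washed cells were exposed to 50 μM test compound. Uptake of 14C-glucose (5 mM, GLUT4) or 14C-fructose (10 mM, GLUT5) ran 10 min, followed by quench, filtration and scintillation counting. Activity was relative to 1% DMSO and to saturating phloretin (GLUT4) or MSNBA (GLUT5). Triplicates.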

In the next data set the target is HDAC2 (Homo sapiens, UniProt Q92769). The experiment in a line: HDAC enzyme activity assay. Format: biochemical. The gist of the method:
(§2)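 Commercial enzyme was preincubated with serial inhibitor dilutions for 60 min at 30 °C in 25 mM Tris-HCl pH 8.0, 75 mM KCl and 0.001% Pluronic F-127. Reaction was started with 50 μM Boc-Lys(acetyl)-AMC, run 60 min at 30 °C, and stopped with 4.17 μM SAHA. Trypsin (0.4 mg/ml) released AMC, read at Ex 350/Em 450 nm. IC50 came from a four-parameter logistic fit.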

Another data set deals with GLUT5. The experiment in a line: GLUT transport inhibition assay in hxt0 yeast cells. Format: cell-based, human. The settings on record: 50 μM compound, 10 mM C14-fructose. Summed up: as §1
In a further data set the target is T3, HDAC6 (Homo sapiens, UniProt Q9UBN7).
T3 sequence (Q9UBN7 1-1215): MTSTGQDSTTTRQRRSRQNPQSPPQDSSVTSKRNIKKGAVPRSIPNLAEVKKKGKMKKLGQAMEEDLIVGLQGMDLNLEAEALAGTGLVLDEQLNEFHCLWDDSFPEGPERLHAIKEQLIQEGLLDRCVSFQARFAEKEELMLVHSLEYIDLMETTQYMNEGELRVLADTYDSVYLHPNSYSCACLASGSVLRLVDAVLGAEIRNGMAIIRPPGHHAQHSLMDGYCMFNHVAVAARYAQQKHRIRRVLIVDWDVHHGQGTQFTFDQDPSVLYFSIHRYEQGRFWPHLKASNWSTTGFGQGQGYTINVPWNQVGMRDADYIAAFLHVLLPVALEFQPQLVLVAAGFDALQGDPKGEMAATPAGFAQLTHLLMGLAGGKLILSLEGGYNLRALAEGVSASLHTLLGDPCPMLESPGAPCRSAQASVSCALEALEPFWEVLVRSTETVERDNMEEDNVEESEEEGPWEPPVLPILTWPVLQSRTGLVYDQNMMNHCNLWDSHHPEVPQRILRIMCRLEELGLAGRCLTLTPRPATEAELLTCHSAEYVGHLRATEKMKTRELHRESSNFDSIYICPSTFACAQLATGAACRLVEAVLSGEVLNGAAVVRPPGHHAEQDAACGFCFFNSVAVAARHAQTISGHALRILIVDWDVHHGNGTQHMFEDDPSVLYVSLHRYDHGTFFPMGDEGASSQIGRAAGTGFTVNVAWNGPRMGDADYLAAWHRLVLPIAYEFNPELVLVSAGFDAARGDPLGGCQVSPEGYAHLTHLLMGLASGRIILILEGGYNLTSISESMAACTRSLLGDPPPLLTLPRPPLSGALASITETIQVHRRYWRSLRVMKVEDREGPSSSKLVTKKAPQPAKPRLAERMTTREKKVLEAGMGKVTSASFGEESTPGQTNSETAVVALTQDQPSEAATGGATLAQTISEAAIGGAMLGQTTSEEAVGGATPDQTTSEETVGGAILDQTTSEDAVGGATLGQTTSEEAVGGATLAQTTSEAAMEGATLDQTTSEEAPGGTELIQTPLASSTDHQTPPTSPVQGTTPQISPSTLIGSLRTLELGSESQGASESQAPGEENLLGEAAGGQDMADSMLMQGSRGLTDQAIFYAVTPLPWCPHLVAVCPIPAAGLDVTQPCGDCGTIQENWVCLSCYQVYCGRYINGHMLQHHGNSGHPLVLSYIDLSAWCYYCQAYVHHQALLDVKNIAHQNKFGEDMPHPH
Nature of the data set: HDAC enzyme activity assay. Format: biochemical. The gist of the method: as §2

Structures are written as SMILES.

Chain of HDAC2 (Q92769 whole entry): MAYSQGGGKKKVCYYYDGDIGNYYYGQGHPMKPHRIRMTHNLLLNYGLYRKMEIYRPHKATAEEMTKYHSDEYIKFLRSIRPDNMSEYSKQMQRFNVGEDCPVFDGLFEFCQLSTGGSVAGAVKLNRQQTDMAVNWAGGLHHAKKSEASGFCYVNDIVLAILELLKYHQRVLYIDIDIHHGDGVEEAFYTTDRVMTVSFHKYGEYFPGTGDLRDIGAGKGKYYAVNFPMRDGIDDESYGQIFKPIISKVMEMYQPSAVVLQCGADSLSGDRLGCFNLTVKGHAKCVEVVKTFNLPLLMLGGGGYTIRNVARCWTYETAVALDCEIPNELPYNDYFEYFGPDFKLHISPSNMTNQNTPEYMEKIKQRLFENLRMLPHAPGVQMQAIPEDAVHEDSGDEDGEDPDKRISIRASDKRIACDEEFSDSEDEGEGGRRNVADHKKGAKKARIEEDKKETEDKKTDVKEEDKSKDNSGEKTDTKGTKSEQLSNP

As for `O=C(CN1C(=O)SC(=Cc2ccccn2)C1=O)Nc1nc2ccccc2s1` [Compound P19, N-(benzo[d]thiazol-2-yl)-2-(2,4-dioxo-5-(pyridin-2-ylmethylene)thiazolidin-3-yl)acetamide], the concentration for half-maximal inhibition (IC50) (as a rule, the concentration needed to halve the response being measured) on GLUT1 stood at 28.2 µM; on HDAC2 it was 41 µM; on HDAC6 it was 17 µM. Moreover, the half-maximal cytotoxic concentration (CC50) (in general, the concentration that lowers cell viability or growth by half) in data set [1] turned out to be 105 µM. Besides, the “relative transport activity of GLUT4” value at GLUT4 is reported as “ineffective”. Further, the “relative transport activity of GLUT5” value in the data set with GLUT5 is on record as “ineffective”.

In the case of `Cc1c(NC(=O)CN2C(=O)SC(=Cc3ccccn3)C2=O)c(=O)n(-c2ccccc2)n1C` [Compound P10, N-(1,5-dimethyl-3-oxo-2-phenyl-2,3-dihydro-1H-pyrazol-4-yl)-2-(2,4-dioxo-5-(pyridin-2-ylmethylene)thiazolidin-3-yl)acetamide], the figures for the concentration for half-maximal inhibition (IC50) against HDAC2 and on HDAC6 were 45 µM and 26 µM, respectively.
